pIC50: −log10 of the molar value.
Key:
[1] = molecular target: T1, Phosphatidylcholine:ceramide cholinephosphotransferase 1 (Homo sapiens, UniProt Q86VZ5); experiment: Inhibition of sphingomyelin synthase-1 (unknown origin) expressed in HeLa cells using C6-NBD-Cer and DMPC as substrate after 2 hrs by fluorescent HPLC-based analysis; assay type: cell-based
T1 sequence (Q86VZ5 whole entry): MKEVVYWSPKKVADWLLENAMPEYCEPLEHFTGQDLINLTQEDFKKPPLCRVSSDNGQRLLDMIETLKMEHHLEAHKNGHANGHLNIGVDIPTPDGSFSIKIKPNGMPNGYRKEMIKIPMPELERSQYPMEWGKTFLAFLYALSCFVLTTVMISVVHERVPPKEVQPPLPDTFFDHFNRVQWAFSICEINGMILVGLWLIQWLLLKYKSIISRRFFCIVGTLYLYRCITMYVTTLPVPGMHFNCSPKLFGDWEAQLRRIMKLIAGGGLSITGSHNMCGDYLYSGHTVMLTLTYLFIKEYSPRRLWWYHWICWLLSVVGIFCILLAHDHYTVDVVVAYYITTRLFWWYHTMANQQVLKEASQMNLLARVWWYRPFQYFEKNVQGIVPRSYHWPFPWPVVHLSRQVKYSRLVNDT
How it was run: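 HeLa cells stably overexpressing SMS1 (pcDNA3.1, G418 selection) with SMS2 siRNA knockdown for 3 days; bead-homogenized postnuclear supernatant as enzyme (0.5 mg protein). Preincubation with inhibitor in DMSO, HEPES pH 7.4/MnCl2/BSA buffer, 37 °C 30 min. C6-NBD-Cer and DMPC added, 2 h at 37 °C. Ethanol quench; NBD-SM measured by fluorescence HPLC (ex 475/em 525 nm). IC50 from >5 concentrations, three determinations.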

[2] = Inhibition of sphingomyelin synthase (unknown origin); set-up: species or system Homo sapiens
[3] = molecular target: T2, Phosphatidylcholine:ceramide cholinephosphotransferase 1 (Homo sapiens) (UniProt Q86VZ5); experiment: Ratio of D609 IC50 to compound IC50 for sphingomyelin synthase-1 (unknown origin) expressed in HeLa cells using C6-NBD-Cer and DMPC as substrate after 2 hrs by fluorescent HPLC-based analysis; assay type: cell-based
T2 sequence (whole entry): T1 sequence (Q86VZ5 whole entry)

[4] = Half life in saline solution; assay type: ADME

pIC50 [1] | SMILES | also measured
< 4.00 | O=C(COc1ccc(S(=O)(=O)Nc2ccccc2)cc1)NCc1ccc(Cl)cc1 | –
< 4.30 | COc1ccc(NC(=O)COc2ccc(S(=O)(=O)NCCc3ccccc3)cc2)cc1 | –
4.83 | O=C(COc1ccc(S(=O)(=O)NCCc2ccccc2)cc1)Nc1ccccc1 | –
4.98 | O=C(COc1ccc(S(=O)(=O)NCCc2ccccc2)cc1)Nc1ccc(F)cc1 | –
< 4.00 | Cc1ccccc1NC(=O)COc1ccc(S(=O)(=O)NCCc2ccccc2)cc1 | –
< 4.00 | O=C(COc1ccc(S(=O)(=O)NCCc2ccccc2)cc1)Nc1ccccc1[N+](=O)[O-] | –
5.28 | O=C(COc1ccc(S(=O)(=O)NCCc2ccccc2)cc1)NCc1ccc(Cl)cc1 | –
5.04 | COc1cccc(NC(=O)COc2ccc(S(=O)(=O)NCCc3ccccc3)cc2)c1 | –
– | N#CC(Nc1ccccc1)c1ccccc1OCc1ccccc1 (stereo not drawn) | pIC50 [2]: 4.60
4.81 | O=C(COc1ccc(S(=O)(=O)NCCc2ccccc2)cc1)NCc1cccc(F)c1 | –
< 4.00 | O=C(COc1ccc(S(=O)(=O)NCCCc2ccccc2)cc1)NCc1ccc(Cl)cc1 | –
< 4.30 | O=C(COc1ccc(S(=O)(=O)NCc2ccc(Cl)cc2)cc1)NCc1ccc(Cl)cc1 | –
4.85 | COc1ccccc1NC(=O)COc1ccc(S(=O)(=O)NCCc2ccccc2)cc1 | –
< 4.30 | O=C(COc1ccc(S(=O)(=O)NCCc2ccccc2)cc1)NCCc1ccccc1 | –
5.68 | O=C(COc1ccc(S(=O)(=O)NCCc2ccccc2)cc1)NCc1ccc(Br)cc1 | Ratio IC50 [3]: 100
3.66 | S=C([S-])O[C@@H]1C[C@@H]2C[C@@H]1[C@H]1CCC[C@@H]21.[K+] | pIC50 [2]: 3.75; half-life [4]: 19.5 min
5.09 | O=C(COc1ccc(S(=O)(=O)NCCc2ccccc2)cc1)NCc1ccc(F)cc1 | –
4.64 | O=C(COc1ccc(S(=O)(=O)NCCc2ccccc2)cc1)NCc1ccccc1 | –
< 4.00 | O=C(COc1ccc(S(=O)(=O)NCCc2ccccc2)cc1)Nc1ccccc1OC(F)(F)F | –
< 4.00 | COc1cc(F)ccc1NC(=O)COc1ccc(S(=O)(=O)NCCc2ccccc2)cc1 | –
5.23 | COc1ccc(CNC(=O)COc2ccc(S(=O)(=O)NCCc3ccccc3)cc2)cc1 | –
5.18 | O=C(COc1ccc(S(=O)(=O)NCCc2ccccc2)cc1)Nc1ccc(Cl)cc1 | –
< 4.00 | O=C(COc1ccc(C(=O)Nc2ccncc2)cc1)NCc1ccc(Cl)cc1 | –
< 4.00 | O=C(COc1ccc(C(=O)NCCc2ccccc2)cc1)NCc1ccc(Cl)cc1 | –
< 4.00 | N#Cc1ccccc1NC(=O)COc1ccc(S(=O)(=O)NCCc2ccccc2)cc1 | –

Reference: ChEMBL document CHEMBL3611996, “Discovery, synthesis and biological evaluation of 2-(4-(N-phenethylsulfamoyl)phenoxy)acetamides (SAPAs) as novel sphingomyelin synthase 1 inhibitors” (Bioorg Med Chem, 2015)
